Source: ChEMBL document CHEMBL1141114, “Adenosine kinase inhibitors. 5. Synthesis, enzyme inhibition, and analgesic activity of diaryl-erythro-furanosyltubercidin analogues” (J Med Chem, 2005)

Key:
Adenosine kinase = Adenosine kinase (Homo sapiens, UniProt P55263); experiment: Inhibitory concentration against human recombinant adenosine kinase using [14C]AMP as radioligand
Rattus norvegicus [1] = experiment: Percent inhibition of the licking and biting behavior in response to formalin injection at a dose of 20 mg/Kg when given orally in rat by formalin paw assay; (n=6); format: functional; conditions: po
Procedure, shortened: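 Rats got 20 mg/kg orally in PEG 400 vehicle 2 h before intraplantar formalin, n = 6. Activity is expressed as % inhibition of licking and biting behaviour.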

[2] = Plasma clearance at a dose of 1 mg/Kg in rat when given i.v.; format: ADME, organism-based; conditions: iv
Procedure, shortened: (§1)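 Rats and dogs, n = 3 per group. Oral dosing at 3 mg/kg as a suspension in 0.1% methylcellulose; intravenous dosing at 1 mg/kg as a solution in 75% PEG 400/25% saline. Plasma sampled at 0.25, 0.5, 1, 2, 4, 8 and 24 h and drug levels measured by HPLC. […] Parameters reported as mean ± S.D.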

[3] = Time required to be halved at a dose of 1 mg/kg in dog when given i.v.; format: ADME, organism-based, Canis lupus familiaris; parameters: dose 1 mg/kg, route intravenous; conditions: in vivo, iv; procedure, shortened: as §1
[4] = Bioavailability at a dose of 3 mg/Kg in rat when given orally; format: ADME, organism-based; conditions: in vivo, po; procedure, shortened: as §1
Rattus norvegicus [5] = experiment: Percent inhibition of the analgesic effect measured after carrageenan injection at a dose of 20 mg/Kg prophylactic when given orally by carrageenan-induced thermal hyperalgesia test; format: functional
Procedure, shortened: (§2)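 Fasted male SD rats (160–180 g) were injected in the right hind plantar paw with lambda carrageenan (2 mg in 100 μL). They were gavaged with 20 mg/kg or vehicle (PEG400/0.2% Tween/5% propylene glycol), either 0.5 h before (prophylactic) or 2 h after (therapeutic) carrageenan. Hargreaves heat withdrawal was measured in the inflamed and control paws at 3.5–4.5 h.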

[6] = Maximum plasma concentration at a dose of 3 mg/Kg in dog when given orally; format: ADME, organism-based, Canis lupus familiaris; parameters: dose 3 mg/Kg, route oral; conditions: po; procedure, shortened: as §1
[7] = Area under the plot of plasma concentration at a dose of 3 mg/Kg in rat when given orally; format: ADME; conditions: po; procedure, shortened: as §1
[8] = Distributed volume at a dose of 1 mg/Kg in rat when given i.v.; format: ADME, organism-based; conditions: in vivo, iv; procedure, shortened: as §1
[9] = Plasma clearance at a dose of 1 mg/kg in dog when given i.v.; format: ADME, organism-based, Canis lupus familiaris; parameters: dose 1 mg/kg, route intravenous; conditions: iv; procedure, shortened: as §1
[10] = Area under the plot of plasma concentration at a dose of 1 mg/Kg in rat when given i.v.; format: ADME; conditions: iv; procedure, shortened: as §1
[11] = Maximum time to achieve plasma concentration at a dose of 3 mg/Kg in rat when given orally; format: ADME, organism-based; conditions: po; procedure, shortened: as §1
[12] = Plasma clearance at a dose of 3 mg/Kg in rat when given orally; format: ADME, organism-based; conditions: po; procedure, shortened: as §1
Rattus norvegicus [13] = experiment: Percent inhibition of the analgesic effect measured after carrageenan injection at a dose of 20 mg/Kg therapeutic when given orally by carrageenan-induced thermal hyperalgesia test; format: functional; procedure, shortened: as §2
[14] = Time required to be halved at a dose of 3 mg/Kg in rat when given orally; format: ADME, organism-based; conditions: in vivo, po; procedure, shortened: as §1
[15] = Distributed volume at a dose of 3 mg/Kg in dog when given orally; format: ADME, organism-based, Canis lupus familiaris; conditions: in vivo, po; procedure, shortened: as §1
[16] = Area under the plot of plasma concentration at a dose of 3 mg/Kg in dog when given orally; format: ADME, Canis lupus familiaris; conditions: po, read-out: AUC 0-24h; procedure, shortened: as §1
Rattus norvegicus [17] = experiment: Effective dose for the […] effect measured after 2 hr when given orally in rat by rotarod assay.; format: functional; conditions: po
Procedure, shortened: (§3)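 Fasted male SD rats (90–110 g) were dosed orally at 10–300 mg/kg in 0.1% MC. They were first trained to walk on a rotarod at 5 rpm for 150 s. Walking time, as a measure of sedation and ataxia, was recorded at 0, 0.5, 1, 2 and 5 h after dosing, with a 150 s cutoff.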

[18] = Plasma clearance at a dose of 3 mg/Kg in dog when given orally; format: ADME, organism-based, Canis lupus familiaris; conditions: po; procedure, shortened: as §1
[19] = Maximum plasma concentration at a dose of 1 mg/kg in dog when given i.v.; format: ADME, organism-based, Canis lupus familiaris; parameters: dose 1 mg/kg, route intravenous; conditions: iv; procedure, shortened: as §1
[20] = Time required to be halved at a dose of 3 mg/Kg in dog when given orally; format: ADME, organism-based, Canis lupus familiaris; conditions: in vivo, po; procedure, shortened: as §1
[21] = Maximum plasma concentration at a dose of 1 mg/Kg in rat when given i.v.; format: ADME, organism-based; parameters: dose 1 mg/Kg, route intravenous; conditions: iv; procedure, shortened: as §1
[22] = Distributed volume at a dose of 3 mg/Kg in rat when given orally; format: ADME, organism-based; conditions: in vivo, po; procedure, shortened: as §1
Rattus norvegicus [23] = experiment: Effective dose of the licking and biting behavior in response to formalin injection at a dose of 20 mg/Kg when given orally in rat by formalin paw assay; (n=6); format: functional; conditions: po
[24] = Bioavailability at a dose of 3 mg/Kg in dog when given orally; format: ADME, organism-based, Canis lupus familiaris; conditions: in vivo, po; procedure, shortened: as §1
Rattus norvegicus [25] = experiment: Effective dose for the […] effect measured after 5 h when given orally in rat by rotarod assay.; format: functional; conditions: po; procedure, shortened: as §3
Monkey = experiment: Effective dose for the analgesic effect measured after bradykinin injection when given orally by marmoset monkey bradykinin-induced licking; (n=6); format: functional; conditions: po
Procedure, shortened: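 Six male marmosets (Callithrix jacchus, 250–340 g) got 0.3, 3, 10 or 30 mg/kg po, or 0.1% MC vehicle. At 60 min, 100 μL of 1 mM bradykinin in saline was injected intraplantar, alternating feet. Pain behaviour was scored 0–3 every 15 s for 15 min from video. Sessions were 2 weeks apart.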

[26] = Maximum plasma concentration at a dose of 3 mg/Kg in rat when given orally; format: ADME, organism-based; parameters: dose 3 mg/Kg, route oral; conditions: po; procedure, shortened: as §1
[27] = Maximum time to achieve plasma concentration at a dose of 3 mg/Kg in dog when given orally; format: ADME, organism-based, Canis lupus familiaris; conditions: po; procedure, shortened: as §1
[28] = Time required to be halved at a dose of 1 mg/Kg in rat when given i.v.; format: ADME, organism-based; conditions: in vivo, iv; procedure, shortened: as §1
[29] = Area under the plot of plasma concentration at a dose of 1 mg/kg in dog when given i.v.; format: ADME, organism-based, Canis lupus familiaris; parameters: dose 1 mg/kg, route intravenous; conditions: iv, read-out: AUC 0-24h; procedure, shortened: as §1
Rattus norvegicus [30] = experiment: Effective dose for the analgesic effect measured at 3 hr after administration when given orally by hot plate assay; (n=6); format: functional; conditions: po
Procedure, shortened: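 Fasted male SD rats (150–200 g) were gavaged with vehicle or graded doses. Hind-paw lick latency on a 50 °C hot plate (60 s max) was measured before dosing and at 0.5–4 h after.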

[31] = Distributed volume at a dose of 1 mg/kg in dog when given i.v.; format: ADME, organism-based, Canis lupus familiaris; parameters: dose 1 mg/kg, route intravenous; conditions: in vivo, iv; procedure, shortened: as §1
Rattus norvegicus [32] = experiment: Effective dose for the analgesic effect measured after carrageenan injection when given orally by carrageenan-induced mechanical hyperalgesia test; format: functional; conditions: po
Procedure, shortened: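 Fasted male SD rats (100–120 g) were dosed orally with 1, 3 or 10 mg/kg in 0.1% MC 1 h before intraplantar carrageenan (1%, 100 μL/paw). Mechanical hyperalgesia was read by Randall-Selitto analgesimeter at 3, 4 and 5 h after carrageenan.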

Adenosine kinase, sequence (P55263 whole entry): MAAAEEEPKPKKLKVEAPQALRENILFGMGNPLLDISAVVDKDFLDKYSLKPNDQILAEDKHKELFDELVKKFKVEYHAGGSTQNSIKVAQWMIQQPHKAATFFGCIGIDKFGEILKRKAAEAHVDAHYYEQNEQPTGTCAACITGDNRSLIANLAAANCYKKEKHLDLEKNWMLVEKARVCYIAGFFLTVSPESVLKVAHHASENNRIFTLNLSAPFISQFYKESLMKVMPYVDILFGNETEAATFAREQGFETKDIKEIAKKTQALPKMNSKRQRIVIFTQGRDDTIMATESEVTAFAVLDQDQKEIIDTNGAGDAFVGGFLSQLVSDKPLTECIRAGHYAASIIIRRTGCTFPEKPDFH

`O[C@H]1[C@H](n2cc(-c3ccccc3)c3c(Nc4ccc(F)cc4)ncnc32)OC2(CC2)[C@H]1O` gave an IC50 (Adenosine kinase) of 0.3 nM.

In the case of `Nc1ncnc2c1c(I)cn2[C@@H]1OC[C@@H](O)[C@H]1O`, the IC50 (Adenosine kinase) is reported as 6 nM.

With `CCOc1ccc(-c2cn([C@@H]3OC[C@@H](O)[C@H]3O)c3ncnc(Nc4ccccc4OC)c23)cc1` the IC50 (Adenosine kinase) was 5.3 nM and the inhibition in vivo at 20 mg/kg (Rattus norvegicus [1]) was 16%.

Compound `CCOc1ccc(Nc2ncnc3c2c(-c2ccccc2)cn3[C@@H]2OC[C@@H](O)[C@H]2O)cc1` has an IC50 (Adenosine kinase) of 3 nM and an inhibition in vivo at 20 mg/kg (Rattus norvegicus [1]) of 41%.

`O[C@@H]1[C@H](O)CO[C@H]1n1cc(-c2ccccc2)c2c(Nc3ccc(F)cc3)ncnc21` gave a clearance [2] of 21.7 mL/min/kg, a half-life [3] of 3.9 h and a bioavailability [4] of 61.2%. The Inhibition (Rattus norvegicus [5]) was 151%, the Cmax [6] was 628 ng/mL and the AUC0-8h [7] was 1440 ng·h/mL. For the same compound, the Vd [8] was 6.9 L/kg, the clearance [9] was 6.67 mL/min/kg and the AUC0-8h [10] was 785 ng·h/mL. For the same compound, the Tmax [11] was 3.5 h, the IC50 (Adenosine kinase) was 6 nM and the CL/F [12] was 25 mL/min/kg. For the same compound, the Inhibition (Rattus norvegicus [13]) was 99%, the half-life [14] was 3 h and the Vd [15] was 2.2 L/kg. It also gave an AUC [16] of 5340 ng·h/mL, an ED50 (Rattus norvegicus [17]) of 21.7 mg/kg and a CL/F [18] of 6.67 mL/min/kg. The Cmax [19] was 585 ng/mL, the half-life [20] was 4 h and the Cmax [21] was 523 ng/mL. It also gave a Vd [22] of 6.2 L/kg, an ED50 (Rattus norvegicus [23]) of 3.6 mg/kg and a bioavailability [24] of 60%. For the same compound, the ED50 (Rattus norvegicus [25]) was 11.9 mg/kg, the ED50 (Monkey) was 3.8 mg/kg and the Cmax [26] was 135 ng/mL. For the same compound, the Tmax [27] was 1.6 h, the half-life [28] was 3.2 h and the AUC [29] was 2970 ng·h/mL. It also gave an ED50 (Rattus norvegicus [30]) of 16 mg/kg, an inhibition in vivo at 20 mg/kg (Rattus norvegicus [1]) of 76% and a Vd [31] of 2 L/kg. For the same compound, the ED50 (Rattus norvegicus [32]) was 2.4 mg/kg.

For `N#Cc1ccc(Nc2ncnc3c2c(-c2ccc(Cl)cc2)cn3[C@@H]2OC[C@@H](O)[C@H]2O)cc1`, the IC50 (Adenosine kinase) was 7 nM and the inhibition in vivo at 20 mg/kg (Rattus norvegicus [1]) was 75%.

`O[C@@H]1[C@H](O)CO[C@H]1n1cc(-c2ccccc2)c2c(Nc3ccc4c(c3)OCCO4)ncnc21` showed an IC50 (Adenosine kinase) of 4 nM and an inhibition in vivo at 20 mg/kg (Rattus norvegicus [1]) of 80%.

`CC1(C)O[C@@H](n2cc(-c3ccccc3)c3c(Nc4ccccc4)ncnc32)[C@H](O)[C@@H]1O` gave an IC50 (Adenosine kinase) of 4000 nM.

Work on `Cc1ccccc1-c1cn([C@@H]2OC[C@@H](O)[C@H]2O)c2ncnc(Nc3ccc4c(c3)OCCO4)c12` yielded an IC50 (Adenosine kinase) of 1 nM and an inhibition in vivo at 20 mg/kg (Rattus norvegicus [1]) of 99%.

In the case of `CCOc1cccc(Nc2ncnc3c2c(-c2ccccc2)cn3[C@@H]2OC[C@@H](O)[C@H]2O)c1`, the IC50 (Adenosine kinase) is reported as 2 nM and the inhibition in vivo at 20 mg/kg (Rattus norvegicus [1]) is reported as 76%.

Compound `Nc1ncnc2c1c(I)cn2[C@@H]1OC2(CC2)[C@@H](O)[C@H]1O` has an IC50 (Adenosine kinase) of 600 nM.

With `O[C@@H]1[C@H](O)CO[C@H]1n1cc(-c2ccccc2)c2c(Nc3ccccc3)ncnc21` the IC50 (Adenosine kinase) was 4 nM and the inhibition in vivo at 20 mg/kg (Rattus norvegicus [1]) was 78%.

In the case of `Nc1cccc(-c2cn([C@@H]3OC[C@@H](O)[C@H]3O)c3ncnc(Nc4ccc(F)cc4)c23)c1`, the IC50 (Adenosine kinase) is reported as 10 nM and the inhibition in vivo at 20 mg/kg (Rattus norvegicus [1]) is reported as 31%.

For `O[C@@H]1[C@H](O)CO[C@H]1n1cc(-c2ccccc2)c2c(Nc3ccc(Br)cc3)ncnc21`, the IC50 (Adenosine kinase) was 5 nM and the inhibition in vivo at 20 mg/kg (Rattus norvegicus [1]) was 33%.

`CCOc1ccc(-c2cn([C@@H]3OC[C@@H](O)[C@H]3O)c3ncnc(Nc4ccc(C#N)cc4)c23)cc1` showed an IC50 (Adenosine kinase) of 2 nM and an inhibition in vivo at 20 mg/kg (Rattus norvegicus [1]) of 84%.

In the case of `C[C@H]1O[C@@H](n2cc(-c3ccccc3)c3c(Nc4ccc(F)cc4)ncnc32)[C@H](O)[C@@H]1O`, the inhibition in vivo at 20 mg/kg (Rattus norvegicus [1]) is reported as 59%.
